{"data": "Assay results from different studies", "target": "Serine/threonine-protein kinase mTOR (MTOR, Homo sapiens, UniProt P42345)", "note": "Lines come from different studies, so protocols differ."}
{"SMILES": "CN(CCCC(F)(F)F)c1nccc(-c2cnn3ncccc23)n1", "assay": "binding", "conditions": "1 µM", "remaining binding [%]": 95}
{"SMILES": "COc1cnc(Nc2cccc(S(N)(=O)=O)c2)nc1N1CCN(c2ccccc2)C(=O)C1", "assay": "binding, competition with immobilised ligand", "conditions": "1 µM", "remaining binding [%]": 87}
{"SMILES": "CN(C)c1nccc(-c2cnn3ncccc23)n1", "assay": "binding", "conditions": "1 µM", "remaining binding [%]": 100}
{"SMILES": "O=C(Nc1c[nH]nc1C(=O)NC1CCNCC1)c1cc(F)cc(F)c1", "assay": "binding, competition with immobilised ligand", "conditions": "1 µM", "remaining binding [%]": 100}
{"SMILES": "FC(F)(F)Oc1cccc(-c2cnc3ccc(-c4ccncc4)nn23)c1", "assay": "cell-free assay, competition with immobilised ligand", "conditions": "5 µM", "remaining binding [%]": 42}
{"SMILES": "O=C(NCc1ncc(C(F)(F)F)cc1Cl)c1ccc2c(c1)C1(CCS(=O)(=O)CC1)[C@@H](C1CC1)N2S(=O)(=O)c1ccc(F)cc1", "assay": "cell-free assay, competition with immobilised ligand", "conditions": "1 µM", "remaining binding [%]": 92}
{"SMILES": "Cc1cnc(Nc2ccc(C(=O)N3CCC(N4CCCC4)CC3)cc2)nc1-c1cc2ccccc2s1", "assay": "binding, competition with immobilised ligand", "conditions": "1 µM", "remaining binding [%]": 85}
{"SMILES": "C[C@H]1CCN(c2nccc(-c3cnn4ncccc34)n2)C1", "assay": "binding", "conditions": "1 µM", "remaining binding [%]": 100}
{"SMILES": "CN1CCN(c2cnc3c(C4CCN(C(=O)c5ccc(OC(F)(F)F)cc5N)CC4)ncnc3c2)CC1", "assay": "cell-free assay, competition with immobilised ligand", "conditions": "1 µM", "remaining binding [%]": 78}
{"SMILES": "Nc1ncc2c(n1)-c1c([nH]c3ccc(C#CC4CC4)cc13)CCCC2", "assay": "binding, competition with immobilised ligand", "conditions": "1 µM", "remaining binding [%]": 100}
{"SMILES": "O=C(O)[C@H]1[C@H](Cn2nnc3ccccc3c2=O)CC[C@@H]1C(=O)c1ccc(OCCC2CCOCC2)cc1", "assay": "cell-free assay, competition with immobilised ligand", "conditions": "1 µM", "remaining binding [%]": 100}
{"SMILES": "Cc1cnn2ncc(-c3ccnc(N(C)C)n3)c2c1", "assay": "binding", "conditions": "1 µM", "remaining binding [%]": 100}
{"SMILES": "COc1cc(-c2cn(C3CCc4ccccc4N(CC(F)(F)F)C3=O)nn2)ccc1-n1ccc(C)n1 (centres unmarked)", "assay": "cell-free assay, competition with immobilised ligand", "conditions": "1 µM", "remaining binding [%]": 100}
{"SMILES": "COc1ncc2cc3ccccc3nc2c1C#N", "assay": "cell-free assay, competition with immobilised ligand", "conditions": "5 µM", "remaining binding [%]": 91}
{"SMILES": "CN(C)c1nccc(-c2cnc3ncccn23)n1", "assay": "binding", "conditions": "1 µM", "remaining binding [%]": 79}
{"SMILES": "CNC(=O)Nc1ccc2c(c1)CC[C@@]21OC(=O)N(CC(=O)N(Cc2ccc(F)cc2)[C@@H](C)C(F)(F)F)C1=O", "assay": "cell-free assay, competition with immobilised ligand", "conditions": "1 µM", "remaining binding [%]": 92}
{"SMILES": "O=C(NCCCN1CCOCC1)c1ccc(Nc2ncc(Cl)c(-c3ccc(Cl)s3)n2)cc1", "assay": "binding, competition with immobilised ligand", "conditions": "1 µM", "remaining binding [%]": 94}
{"SMILES": "O=C(Nc1ccc(Oc2ccc(F)cc2)cc1)N1CCc2ncccc2[C@H]1c1ccc(F)cc1", "assay": "cell-free assay, competition with immobilised ligand", "conditions": "1 µM", "remaining binding [%]": 100}
{"SMILES": "F[C@@H]1CCN(c2nccc(-c3cnn4ncccc34)n2)C1", "assay": "binding", "conditions": "1 µM", "remaining binding [%]": 77}
{"SMILES": "O=C(NCCCN1CCOCC1)c1ccc(Nc2nccc(-c3cc4ccccc4s3)n2)cc1", "assay": "binding, competition with immobilised ligand", "conditions": "1 µM", "remaining binding [%]": 75}
